Source: PubChem (several laboratories)
ALR inh = blocks human ALR sulfhydryl oxidase activity; purified ALR, DTT oxidation, H2O2 HRP-luminol luminescence; inhibition, % (concentration not given with the values); 290,000 compounds, 3.8% hits; AID 485317;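 active = mean replicate inhibition above about 79%, with every replicate also reaching it, limit read from the data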
Target sequence (P55789 whole entry, looked up): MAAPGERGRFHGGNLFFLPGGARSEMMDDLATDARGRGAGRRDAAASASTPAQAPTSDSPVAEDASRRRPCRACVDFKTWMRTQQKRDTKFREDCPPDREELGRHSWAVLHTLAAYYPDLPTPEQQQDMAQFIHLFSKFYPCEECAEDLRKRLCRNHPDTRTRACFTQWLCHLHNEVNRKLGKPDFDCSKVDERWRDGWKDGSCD
HSF1 inhib = HSF1 inhibition; NIH3T3-HGL HSE-luciferase, MG132-induced, luminescence 8 h; stronger effect = lower value; AID 2098; activity change, negative = inhibition, % at 7.5 µM (by protocol); 300,000 compounds, 0.77% hits;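 active = more than half of replicate wells show activity change below -50%, luminescence cut by over half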;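 also: luciferase reports HSF-1 transcriptional activity via heat shock element; 0% = median of DMSO wells and -100% = zero luminescence signal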
HSF1 activator = increases HSF-1 driven luciferase reporter signal. NIH3T3-HGL HSF-1 luciferase reporter, MG132, 8 h; 100% = twice DMSO control signal. activation, % at 9 µM. 300,000 compounds, 1.7% hits;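 active = mean replicate activation of at least 50% with a set share of replicates each reaching 50%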;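 also: 0% = median of the neutral control wells and 100% = twice that signal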
core dimer inh = blocks dimerization of HCV core protein | inhibition, % at 5 µM | TR-FRET GST/Flag-core106 dimerization, 1536-well | 300,000 compounds, 0.33% hits;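 active = inhibition above the mean of all tested compounds plus 3 SD, set per screening campaign, cut at about 45% in these data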
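Assay system: GST-tagged and Flag-tagged HCV core protein residues 1-106 / Times: compound-protein-antibody incubation 4 h at 22.5 °C / Signal: time-resolved FRET, ex 340 nm, em 617 and 671 nm / Evaluation: % inhibition based on acceptor/donor emission ratio / Benchmarks: wells lacking GST-core106 and wells with excess unlabelled core106 / Repeats: singlicate, one well per compound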
PHOSPHO1 inh = blocks human PHOSPHO1 phosphatase activity; Q8TCT1; recombinant PHOSPHO1, absorbance phosphatase assay; inhibition, % at 13.3 µM; 290,000 compounds, 1.1% hits; in the data active = inhibition above about 60%
Target sequence (Q8TCT1 whole entry, looked up): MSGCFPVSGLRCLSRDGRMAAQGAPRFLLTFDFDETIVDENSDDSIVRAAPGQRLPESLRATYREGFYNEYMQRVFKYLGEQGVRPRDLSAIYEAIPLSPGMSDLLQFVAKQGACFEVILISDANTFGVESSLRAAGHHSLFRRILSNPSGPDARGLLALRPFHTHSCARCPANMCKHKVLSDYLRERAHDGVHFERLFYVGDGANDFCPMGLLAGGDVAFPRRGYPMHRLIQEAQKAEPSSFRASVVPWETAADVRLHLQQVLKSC
AI-2 QS modul = modulators of Vibrio harveyi AI-2 quorum sensing system; Vibrio harveyi JMH597 AI-2 luminescence/OD600 ratio, 9 h; stronger effect = lower value; strain lacks LuxN and CqsS sensors; 0 = neutral-control median; activity change, % at 7.5 µM; AID 2094; 300,000 compounds, 0.4% hits; in the data active = activity change below about -75%, passing the limit was not always enough;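 also: luminescence divided by OD600 gain over 9 h not by final OD600 alone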
* hit, by the source's call; ? = inconclusive; nt = not tested or not shown. The list is not random: actives were taken first. Their share in the collection is about 6.8%.

SMILES	ALR inh	HSF1 inhib	HSF1 activator	core dimer inh	PHOSPHO1 inh	AI-2 QS modul
O=C(O)c1ccccc1COc1ccccc1Cl	nt	-56*	-58	0	9	40
CCC(=O)N1CCc2cc(S(=O)(=O)CCC(=O)Nc3ccc(F)c(F)c3)ccc21	98*	0	11	-11	12	4
N#CCCN(C(=O)CSc1ccc2c(c1)OCCO2)c1ccc(F)cc1	98*	3	3	-3	-7	-22
COCCn1c(SCC(=O)Nc2cccc(NC(C)=O)c2)nc2c([nH]c3ccccc32)c1=O	98*	-5	-21	2	14	1
Cc1oc(-c2ccccc2Cl)nc1CS(=O)CC(=O)NC1CC1 (stereo not drawn)	99*	17	46	1	10	2
COc1ccc(Nc2nc(NCC3CCCO3)c3ccccc3n2)c(OC)c1 (stereo not drawn)	98*	5	18	-3	30	8
CCN(CC)c1ccc(N2C(=O)CSC2=S)cc1	98*	-1	-8	2	1	15
N#C/C(=C\c1ccc(OCc2ccc(Br)cc2)cc1)C(=O)Nc1cccc(C(=O)O)c1	5	34	72*	-8	-72	56
CC1(C(=O)CSc2nc3ccccc3[nH]2)CCC(=O)O1 (stereo not drawn)	66	-6	7	-9	2	1
Cc1[nH]c2ccc(-c3n[nH]c(=S)n3-c3ccccc3)cc2c1C	0	-10	-12	-2	7	27
O=S(=O)(Nc1nc2ccccc2nc1N1CCc2ccccc2C1)c1ccc(Cl)cc1	-6	20	57*	10	7	1
CN(C(=O)CSc1nnc(-c2cccnc2)n1-c1ccccc1F)C1CCS(=O)(=O)C1 (stereo not drawn)	-9	-1	-10	-3	-43	-1
COC(=O)C(=Cc1ccc(-c2ccsc2C(=O)OC)o1)C(=O)OC	2	31	43	2	52	14
CC(=O)Nc1cccc(C(=O)OCc2csc(CC(=O)Nc3ccccc3C)n2)c1	-3	nt	nt	nt	nt	nt
CCCCCCCNC(=O)C1(CC2CC(c3ccc(Cl)cc3)=NO2)CCN(C(=O)c2cc(OCC)c(OCC)c(OCC)c2)CC1 (stereo not drawn)	-7	3	0	14	-19	12
N/C(=N\c1nc2c(c(=O)[nH]1)CCC2)Nc1ccccc1C(F)(F)F	-6	18	56*	-1	51	5
COc1ccc2oc(C(=O)Nc3ccc(N4CCOCC4)cc3)c(C)c2c1	11	-3	-6	86*	nt	12
CCOC(=O)c1ccc(NC(=O)CCc2ccc(CC)o2)cc1	13	2	-2	0	11	-14
Clc1ccc(-c2nnc3n2CCCCS3)cc1	nt	-3	-5	0	-9	11
Cn1cc([N+](=O)[O-])c(C(=O)Nc2ccc(-c3nc4ccccc4o3)cc2)n1	-7	281	285*	-2	-5	21
COc1ccc(NC(=O)Cc2nnc(SCC(=O)NC3CCCCC3C)n2C)cc1 (stereo not drawn)	0	-1	8	2	-13	24
O=C(COC(=O)Cc1cccs1)NCC(=O)Nc1ccc(F)cc1	-1	nt	nt	nt	nt	nt
O=[N+]([O-])c1ccc(S(=O)(=O)N2CCC3(CC2)OCCN3S(=O)(=O)c2cccs2)cc1	-7	5	8	3	nt	3
COc1ccc(CN2CCn3ncc(C(=O)Nc4cc(C)cc(C)c4)c3C2=O)cc1	-1	-4	-23	18	-11	15
NCCSc1c(-c2ccccc2)[nH]c2ccccc12	97*	-2	-14	-56	-4	36
SMILES	ALR inh	HSF1 inhib	HSF1 activator	core dimer inh	PHOSPHO1 inh	AI-2 QS modul
CCc1nccn1CCC(=O)N1CCCC(Nc2ccc(F)cc2)C1 (stereo not drawn)	99*	-2	-7	12	16	3
O=c1[nH]c2ccc(NC(=S)Nc3ccc(Cl)cc3)cc2[nH]1	-4	-6	-2	5	4	9
Cc1ccc(S(=O)(=O)N(C)C)cc1NC(=S)NC(C)CCCC(C)C (stereo not drawn)	nt	18	57*	11	14	29
CCCNC(C)(C)COC(=O)c1ccccc1	-5	nt	nt	-5	nt	nt
COc1ccc(Br)c(C(=O)OCc2cc(=O)oc3cc(C)ccc23)c1	15	12	44	4	3	23
Cc1cnn(CCC(=O)NNC(=S)Nc2ccccc2)c1	?	3	-2	-2	60	34
CCc1cccc(C)c1NC(=O)CSc1nc2ccc(N3C(=O)c4ccccc4C3=O)cc2s1	-5	-6	6	47*	6	28
O=C(c1ccc(Cl)c([N+](=O)[O-])c1)N1CCCc2ccccc21	-6	4	16	8	nt	13
Cc1ccc(O)c(CNc2nccs2)c1	-9	51	?	6	-11	-39
COc1ccc(OC)c(S(=O)(=O)N/N=C(/C)c2ccc3c(c2)OCO3)c1	9	-4	-3	nt	31	12
CCN(CC(=O)NCc1ccc(Cl)cc1)C(=O)c1ccc(C#N)cc1	-14	4	12	7	46	20
Cc1ccc(C)c(NC(=S)Nc2ncccc2C)c1	79*	29	?	-1	24	2
CCOc1ccc(Nc2nc(Cc3nnc(SCC(=O)NC4CCCCC4)n3C)cs2)cc1	28	nt	nt	-1	15	18
O=C(O)c1cccc(NC(=S)N/N=C/c2cccnc2)c1	25	-60*	-62	1	-11	-4
Oc1c(Br)cc(Br)cc1/C=N/NC(=S)N[C@H]1CC2C=CC1C2 (stereo partly drawn)	0	10	11	1	3	3
COc1ccc(C(=O)COC(=O)CCN2C(=O)C3C4C=CC(C5CC45)C3C2=O)cc1 (stereo not drawn)	-23	-2	1	-8	23	3
Clc1ccc(NCc2cccnc2)cc1	99*	3	19	10	10	-28
CCN(CC)CCCN1C(=O)c2oc3ccccc3c(=O)c2C1c1cccc(OC)c1OC (stereo not drawn)	2	31	67*	2	6	34
COc1ccc(C(=O)NCC(=O)N/N=C(C)\C=C\c2ccccc2)cc1OC	-4	5	1	-3	24	5
CC(CCc1ccccc1)NC(=O)c1ccc(F)cc1 (stereo not drawn)	1	2	0	4	nt	3
Cc1csc(N/N=C/c2ccc(O)c([N+](=O)[O-])c2)n1	42	-3	8	-34	93*	15
COc1ccc(C(=O)c2ccc(OC)c3cccc(O)c23)cc1OC	-11	14	14	14	83*	19
